# Calls of active or inactive are those of the source. The calls are words filed in the database; no cut-off is given here.
# What was measured:
# [1] = system: MDA-MB-231; assay: Cell cycle arrest in human MDA-MB-231 cells assessed as accumulation at G1 phase at 3 uM measured after 24 hrs by propidium iodide staining based flow cytometry (reference value: 62%); format: functional
# [2] = system: MDA-MB-231; assay: Cell cycle arrest in human MDA-MB-231 cells assessed as accumulation at G1 phase at 1 uM measured after 24 hrs by propidium iodide staining based flow cytometry (reference value: 62%); format: functional
# [3] = system: MDA-MB-231; assay: Cell cycle arrest in human MDA-MB-231 cells assessed as accumulation at S phase at 1 uM measured after 24 hrs by propidium iodide staining based flow cytometry (reference value: 12%); format: functional
# [4] = system: MDA-MB-231; assay: Cell cycle arrest in human MDA-MB-231 cells assessed as accumulation at S phase at 3 uM measured after 24 hrs by propidium iodide staining based flow cytometry (reference value: 12%); format: functional
# [5] = system: MDA-MB-231; assay: Induction of apoptosis in human MDA-MB-231 cells assessed as late apoptotic cells at 10 umol/L measured after 4 hrs by annexin-V-FITC/7-AAD staining based flow cytometric analysis relative to control; format: functional
# [6] = system: MDA-MB-231; assay: Induction of apoptosis in human MDA-MB-231 cells assessed as viable cells at 10 umol/L measured after 8 hrs by annexin-V-FITC/7-AAD staining based flow cytometric analysis (reference value: 97 to 98%); format: functional; settings: MDA-MB-231, 8 h, read-out: Activity
# [7] = system: MDA-MB-231; assay: Cell cycle arrest in human MDA-MB-231 cells assessed as accumulation at G2 phase at 30 uM measured after 24 hrs by propidium iodide staining based flow cytometry (reference value: 23%); format: functional
# [8] = system: MDA-MB-231; assay: Antiproliferative activity against human MDA-MB-231 cells measured after 48 hrs by MTT assay; format: functional, cell-based; settings: MDA-MB-231, 48 h
# Procedure, shortened: (§1)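 Cells kept in 10% FBS medium with penicillin/streptomycin/L-glutamine at 37 °C, 5% CO2 (MDA-MB-231 in DMEM, K562 in RPMI 1640). Viability read by MTT reduction to formazan after 48 h of exposure. IC50 obtained by nonlinear regression against vehicle control, given as mean ±SD of three independent experiments (n = 2 where footnoted).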
# [9] = molecular target: T1, Signal transducer and activator of transcription 3 (Homo sapiens, UniProt P40763); assay: Inhibition of STAT3 phosphorylation at Y705 in human MDA-MB-231 cells after 4 hrs by HTRF assay; format: cell-based
# Procedure, shortened: (§2)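 MDA-MB-231 cells (10^5/well) were left to adhere overnight, serum-starved for 4 h in DMEM, then treated with 0.1–30 μmol/L compound (0.5% final DMSO) for 4 h at 37 °C. Lysates were incubated 24 h at room temperature with Eu-cryptate/d2 antibody pairs for phospho-STAT3 (Y705) or total STAT3. The 665/620 nm HTRF ratio was taken and phospho/total normalized. EC50 was obtained by nonlinear regression.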
# [10] = system: MDA-MB-231; assay: Cell cycle arrest in human MDA-MB-231 cells assessed as accumulation at G1 phase at 30 uM measured after 24 hrs by propidium iodide staining based flow cytometry (reference value: 62%); format: functional
# [11] = system: MDA-MB-231; assay: Induction of apoptosis in human MDA-MB-231 cells assessed as increase in early apoptotic cells at 10 umol/L measured after 4 to 24 hrs by annexin-V-FITC/7-AAD staining based flow cytometric analysis; format: functional, cell-based
# [12] = system: MDA-MB-231; assay: Induction of apoptosis in human MDA-MB-231 cells assessed as late apoptotic cells at 10 umol/L measured after 4 hrs by annexin-V-FITC/7-AAD staining based flow cytometric analysis relative to control
# [13] = system: MDA-MB-231; assay: Cell cycle arrest in human MDA-MB-231 cells assessed as accumulation at G2 phase at 3 uM measured after 24 hrs by propidium iodide staining based flow cytometry (reference value: 23%); format: functional
# [14] = system: MDA-MB-231; assay: Induction of apoptosis in human MDA-MB-231 cells assessed as viable cells at 10 umol/L measured after 4 hrs by annexin-V-FITC/7-AAD staining based flow cytometric analysis (reference value: 97 to 98%); format: functional; settings: MDA-MB-231, 4 h, read-out: Activity
# [15] = system: MDA-MB-231; assay: Induction of apoptosis in human MDA-MB-231 cells assessed as viable cells at 10 umol/L measured after 6 hrs by annexin-V-FITC/7-AAD staining based flow cytometric analysis (reference value: 97 to 98%); format: functional; settings: MDA-MB-231, 6 h, read-out: Activity
# [16] = system: MDA-MB-231; assay: Cell cycle arrest in human MDA-MB-231 cells assessed as accumulation at G2 phase at 1 uM measured after 24 hrs by propidium iodide staining based flow cytometry (reference value: 23%); format: functional
# [17] = molecular target: T1, Signal transducer and activator of transcription 3; assay: Binding affinity to STAT3 in human MDA-MB-231 cells at 100 uM measured after 1 hr by DARTS-Western blot analysis; format: cell-based
# Procedure, shortened: (§3)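 A nondenaturing lysate of MDA-MB-231 cells (M-PER with protease and phosphatase inhibitors) was incubated with compound at 100 μmol/L or DMSO for 1 h at room temperature in the dark. TNC buffer pH 8.0 was added, then thermolysin (1:3000 of protein) for 30 min at room temperature; undigested controls were kept. Run on SDS-PAGE with 10 μg protein per lane, then Western blot with anti-STAT3.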
# [18] = system: K562; assay: Induction of superoxide generation in human K562 cells at 5 umol/L measured after 24 hrs in presence of NQO1 inhibitor dicoumarol by DHE staining based flow cytometry; format: functional, cell-based
# Procedure, shortened: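 Cells were treated with compound at 5 μmol/L or DMSO for 24 h, with or without dicoumarol preincubation (5 μmol/L, 30 min), then stained with DHE for 30 min. 2-OH-DHE fluorescence was read by flow cytometry and expressed relative to vehicle control. At least three independent measurements.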
# [19] = system: MDA-MB-231; assay: Cell cycle arrest in human MDA-MB-231 cells assessed as accumulation at sub-G0 phase at 3 uM measured after 24 hrs by propidium iodide staining based flow cytometry (reference value: 3%); format: functional
# [20] = system: MDA-MB-231; assay: Cell cycle arrest in human MDA-MB-231 cells assessed as accumulation at S phase at 10 uM measured after 24 hrs by propidium iodide staining based flow cytometry (reference value: 12%); format: functional
# [21] = system: MDA-MB-231; assay: Cell cycle arrest in human MDA-MB-231 cells assessed as accumulation at sub-G0 phase at 1 uM measured after 24 hrs by propidium iodide staining based flow cytometry (reference value: 3%); format: functional
# [22] = system: MDA-MB-231; assay: Induction of apoptosis in human MDA-MB-231 cells assessed as late apoptotic cells at 10 umol/L measured after 24 hrs by annexin-V-FITC/7-AAD staining based flow cytometric analysis relative to control; format: functional
# [23] = system: MDA-MB-231; assay: Cell cycle arrest in human MDA-MB-231 cells assessed as accumulation at sub-G0 phase at 10 uM measured after 24 hrs by propidium iodide staining based flow cytometry (reference value: 3%); format: functional
# [24] = system: MDA-MB-231; assay: Induction of apoptosis in human MDA-MB-231 cells assessed as late apoptotic cells at 10 umol/L measured after 8 hrs by annexin-V-FITC/7-AAD staining based flow cytometric analysis relative to control; format: functional
# [25] = system: K562; assay: Antiproliferative activity against human K562 cells measured after 48 hrs by MTT assay; format: functional, cell-based; settings: K562, 48 h; procedure, shortened: as §1
# [26] = system: MDA-MB-231; assay: Cell cycle arrest in human MDA-MB-231 cells assessed as accumulation at sub-G0 phase at 30 uM measured after 24 hrs by propidium iodide staining based flow cytometry (reference value: 3%); format: functional
# [27] = system: MDA-MB-231; assay: Induction of apoptosis in human MDA-MB-231 cells assessed as viable cells at 10 umol/L measured after 2 hrs by annexin-V-FITC/7-AAD staining based flow cytometric analysis (reference value: 97 to 98%); format: functional; settings: MDA-MB-231, 2 h, read-out: Activity
# [28] = molecular target: T1, Signal transducer and activator of transcription 3; assay: Binding affinity to STAT3 in human MDA-MB-231 cells at 100 uM treated for 1 hr followed by thermolysin addition measured after 30 mins by DARTS-Western blot analysis; format: cell-based; procedure, shortened: as §3
# [29] = system: MDA-MB-231; assay: Cell cycle arrest in human MDA-MB-231 cells assessed as accumulation at G2 phase at 10 uM measured after 24 hrs by propidium iodide staining based flow cytometry (reference value: 23%); format: functional
# [30] = system: MDA-MB-231; assay: Cell cycle arrest in human MDA-MB-231 cells assessed as accumulation at G1 phase at 10 uM measured after 24 hrs by propidium iodide staining based flow cytometry (reference value: 62%); format: functional
# [31] = system: MDA-MB-231; assay: Induction of apoptosis in human MDA-MB-231 cells assessed as viable cells at 10 umol/L measured after 24 hrs by annexin-V-FITC/7-AAD staining based flow cytometric analysis (reference value: 97 to 98%); format: functional; settings: MDA-MB-231, 24 h, read-out: Activity
# [32] = molecular target: T1, Signal transducer and activator of transcription 3; assay: Inhibition of STAT3 phosphorylation at Y705 in human MDA-MB-231 cells assessed as reduction in ratio of phosphorylated STAT3 to total STAT3 level after 4 hrs by HTRF assay; format: cell-based; procedure, shortened: as §2
# [33] = system: MDA-MB-231; assay: Effect on total STAT3 level in human MDA-MB-231 cells at 0.1 to 30 umol/L after 4 hrs by HTRF assay; format: cell-based; settings: mda-mb-231, 4 h; procedure, shortened: as §2
# [34] = system: MDA-MB-231; assay: Cell cycle arrest in human MDA-MB-231 cells assessed as accumulation at S phase at 30 uM measured after 24 hrs by propidium iodide staining based flow cytometry (reference value: 12%); format: functional
# T1 sequence (P40763 whole entry): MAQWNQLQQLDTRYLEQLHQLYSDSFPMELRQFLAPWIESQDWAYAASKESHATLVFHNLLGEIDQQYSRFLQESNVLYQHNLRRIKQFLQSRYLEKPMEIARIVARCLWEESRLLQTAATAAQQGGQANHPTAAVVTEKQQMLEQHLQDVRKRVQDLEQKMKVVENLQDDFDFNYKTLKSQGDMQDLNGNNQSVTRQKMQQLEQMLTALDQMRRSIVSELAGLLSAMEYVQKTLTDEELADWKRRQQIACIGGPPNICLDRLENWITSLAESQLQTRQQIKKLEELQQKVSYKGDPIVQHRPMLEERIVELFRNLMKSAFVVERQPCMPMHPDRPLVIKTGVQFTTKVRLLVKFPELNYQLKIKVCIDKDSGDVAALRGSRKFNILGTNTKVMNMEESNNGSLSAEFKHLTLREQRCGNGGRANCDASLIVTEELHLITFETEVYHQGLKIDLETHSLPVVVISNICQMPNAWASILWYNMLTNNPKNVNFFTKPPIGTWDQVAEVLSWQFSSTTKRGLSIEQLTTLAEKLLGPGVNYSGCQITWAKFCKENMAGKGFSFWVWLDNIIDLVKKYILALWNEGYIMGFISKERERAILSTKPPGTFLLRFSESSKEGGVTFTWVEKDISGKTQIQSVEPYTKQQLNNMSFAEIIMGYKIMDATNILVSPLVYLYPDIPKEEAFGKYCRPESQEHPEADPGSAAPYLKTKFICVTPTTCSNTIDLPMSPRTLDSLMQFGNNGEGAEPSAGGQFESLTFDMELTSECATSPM
smiles,measurement,setting,value
CC(=O)c1cc2c(o1)-c1ccccc1C(=O)C2=O,Activity,[1],59%
same,Activity,[2],60%
same,Activity,[3],14%
same,Activity,[4],13%
same,Activity,[5],14%
same,viability at 10 µM,[6],67%
same,Activity,[7],20%
same,IC50,[8],740 nM
same,EC50,[9],870 nM
same,Activity,[10],60%
same,Activity,[11],inactive
same,Activity,[12],14%
same,Activity,[13],23%
same,viability at 10 µM,[14],82%
same,viability at 10 µM,[15],83%
same,Activity,[16],23%
same,Activity,[17],inactive
same,Activity,[18],inactive
same,Activity,[19],5%
same,Activity,[20],15%
same,Activity,[21],3%
same,Activity,[22],89%
same,Activity,[23],inactive
same,Activity,[24],31%
same,IC50,[25],1100 nM
same,Activity,[26],5%
same,viability at 10 µM,[27],93%
same,Activity,[28],Active
same,Activity,[29],20%
same,Activity,[30],63%
same,viability at 10 µM,[31],9%
same,EC50,[32],800 nM
same,Activity,[33],Non-Toxic
same,Activity,[34],15%
